Experimental data of several laboratories.
Compare with care: the assays were run in different laboratories.
Sample: plasma

SMILES | test system | conditions | AUC(0-t)
Cc1ccc2c(c1)C(=O)[C@]1(O)CCN(c3ccc4nc(C)ccc4c3)C1=N2.Cl | male rat | subcutaneous, 40 mg/kg, multiple doses, once daily | 20.4 µM·h
Cn1c(=O)c2[nH]cnc2n(C)c1=O | male Sprague-Dawley rat | intravenous, 11.25 mg/kg | 24900 ng·h/mL
CCCc1nc2c(C)cc(-c3nc4ccccc4n3C)cc2n1Cc1ccc(-c2ccccc2C(=O)O)cc1 | male Sprague-Dawley rat | oral, 8 mg/kg, single dose | 1940 ng·h/mL
C[C@H]1[C@@H](O)O[C@@H]2O[C@@]3(C)CC[C@H]4[C@H](C)CC[C@@H]1[C@@]24OO3 | male Sprague-Dawley rat | oral, 10 mg/kg | 234 ng·h/mL
C=CC(=O)N1CCC([C@@H]2CCNc3c(C(N)=O)c(-c4ccc(Oc5ccccc5)cc4)nn32)CC1 | Sprague-Dawley rat | oral, 16 mg/kg | 1450 ng·h/mL
Nc1ccn([C@@H]2O[C@H](CO)[C@@H](O)C2(F)F)c(=O)n1 | male Sprague-Dawley rat | intravenous, 5 mg/kg | 160000 ng·h/mL
COc1cc(-c2cc(C(C)=O)n3ccccc23)c(OC)cc1Cn1ccnc1 | male Sprague-Dawley rat | oral, 5 mg/kg | 2150 ng·h/mL
COc1nc(-c2cccc(-c3ccccc3)c2C)ccc1CNCCNC(=O)CCCCCCCCCCC(=O)N1CCN(CCNC(=O)c2cc3c(=O)n4cccc(C)c4nc3n(CCc3cccs3)c2=N)CC1 | male Sprague-Dawley rat | intravenous, 2 mg/kg | 1620 ng·h/mL
CCOc1c([C@H](C)n2nc(C)c3c(N)ncnc32)cc(Cl)c(F)c1[C@@H]1CNC(=O)C1 | male Sprague-Dawley rat | oral, 2 mg/kg, single dose | 4580 ng·h/mL
CCCCC(=O)Nc1ccc(-c2ccc3ncn(CCC)c(=O)c3c2)cn1 | male rat | oral, 10 mg/kg | 1200 ng·h/mL
C[C@H]1Oc2cc(cnc2N)-c2c(nn(C)c2C#N)CN(C)C(=O)c2ccc(F)cc21 | male Sprague-Dawley rat | oral, 10 mg/kg | 3160 ng·h/mL
C[C@@]12C[C@@]3(O)O[C@@H](O1)[C@]1(COC(=O)c4ccccc4)[C@H]3C[C@@]12O[C@@H]1O[C@H](CO)[C@@H](O)[C@H](O)[C@H]1O | male Sprague-Dawley rat | oral, 80 mg/kg | 3.74 ng·h/mL
COc1ccc(-c2coc3cc(O)cc(O)c3c2=O)cc1 | rat | intravenous, 2 mg/kg | 637 ng·h/mL
CCN(CC)Cc1ccc2cc(COC(=O)Nc3ccc(C(=O)NO)cc3)ccc2c1 | male Sprague-Dawley rat | oral, 10 mg/kg | 8490 ng·h/mL
COc1ccc(N(Cc2csc(-c3ccccc3)n2)C(=O)CCCCCC(=O)NO)cc1 | female Sprague-Dawley rat | oral, 30 mg/kg | 18.4 ng·h/mL
O=C1CCC(N2Cc3cc(C4CCN(Cc5ccccc5)CC4)ccc3C2=O)C(=O)N1 (stereo not drawn) | male Sprague-Dawley rat | oral, 3 mg/kg | 336 ng·h/mL
CONC(=O)c1cccc2c1cc(C)n2-c1nc2c(c(NCc3ccccc3)n1)CCCN2 | male Sprague-Dawley rat | oral, 10 mg/kg, single dose | 23.8 ng·h/mL
CC(=O)c1c(C)c2cnc(Nc3ccc(N4CCNCC4)cn3)nc2n(C2CCCC2)c1=O | male Sprague-Dawley rat | intravenous, 5 mg/kg | 1900 ng·h/mL
